Active and inactive are the calls of the source. The rule behind the calls is not given here.
Key:
[1] = target: T1, Neuronal acetylcholine receptor; alpha4/beta2 (Homo sapiens, UniProt P17787+P43681); experiment: Ratio of nicotine IC50 to compound IC50 for human alpha4beta2 nAChR assessed as inhibition of nicotine-induced [86Rb+] efflux preincubated for 10 mins before nicotine exposure by liquid scintillation counting; type: protein-complex assay
How it was run: (§1)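 Human α4β2 (YXα4β2H1 cells), ⁸⁶Rb⁺-loaded. […] IC50(10′) by nonlinear regression, and the ratio taken between reference and test IC50.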

[2] = target: T1, Neuronal acetylcholine receptor; alpha4/beta2; experiment: Ratio of varenicline IC50 to compound IC50 for human alpha4beta2 nAChR assessed as inhibition of nicotine-induced [86Rb+] efflux preincubated for 10 mins before nicotine exposure by liquid scintillation counting; type: protein-complex assay; how it was run: as §1
[3] = species: Homo sapiens; experiment: Selectivity ratio of Ki for KOR (unknown origin) to Ki for human alpha4beta2 nAChR
[4] = species: Homo sapiens; experiment: Selectivity ratio of Ki for sigma 2 receptor (unknown origin) to Ki for human alpha4beta2 nAChR
[5] = species: Homo sapiens; experiment: Selectivity ratio of Ki for SERT (unknown origin) to Ki for human alpha4beta2 nAChR
[6] = species: Homo sapiens; experiment: Selectivity ratio of Ki for NET (unknown origin) to Ki for human alpha4beta2 nAChR
[7] = species: Homo sapiens; experiment: Selectivity ratio of Ki for DAT (unknown origin) to Ki for human alpha4beta2 nAChR
[8] = species: Homo sapiens; experiment: Selectivity ratio of Ki for dopaminergic D1 receptor (unknown origin) to Ki for human alpha4beta2 nAChR
[9] = species: Homo sapiens; experiment: Selectivity ratio of Ki for alpha2C adrenergic receptor (unknown origin) to Ki for human alpha4beta2 nAChR
[10] = species: Homo sapiens; experiment: Selectivity ratio of Ki for 5HT-1C receptor (unknown origin) to Ki for human alpha4beta2 nAChR
[11] = species: Homo sapiens; experiment: Selectivity ratio of Ki for 5HT-1A receptor (unknown origin) to Ki for human alpha4beta2 nAChR
[12] = species: Homo sapiens; experiment: Selectivity ratio of Ki for 5HT-1B receptor (unknown origin) to Ki for human alpha4beta2 nAChR
[13] = Fraction unbound in rat brain homogenate at 5 uM after 4 hrs equilibrium dialysis method; type: ADME, tissue-based
How it was run: (§2)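 Test agent at 5 μM incubated in rat plasma or brain homogenate. Dialysed against PBS in a RED equilibrium dialysis device for 4 h, both sides quantified by LC/MS/MS. Unbound fraction from protein-containing vs protein-free concentrations. Brain value corrected for homogenate dilution factor D.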

[14] = Fraction unbound in rat plasma at 5 uM after 4 hrs by equilibrium dialysis method; type: ADME, cell-free; how it was run: as §2
[15] = test system: Rattus norvegicus; experiment: Effect on locomotor activity in Sprague-Dawley rat assessed as increase in activity at 0.3 to 3 mg/kg, sc administered on successive days 10 mins prior to test measured for 1 hr relative to vehicle-treated control; type: functional, organism-based
How it was run: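 Separate group of young adult female Sprague-Dawley rats (N = 12), group-housed with free food. Dosed sc at 0, 0.3, 1 or 3 mg/kg in saline 10 min before a 1 h figure-eight maze session, counterbalanced, ≥2 days apart, each dose given once. Activity counted as infrared photobeam breaks in 5 min blocks.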

[16] = test system: Rattus norvegicus; experiment: Antiaddiction activity in Sprague-Dawley rat assessed as decrease in nicotine intravenous self-administration at 0.3 to 1 mg/kg, sc administered on successive days 10 mins prior to test relative to vehicle-treated control; type: functional, organism-based
How it was run: (§3)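 Young adult female Sprague-Dawley rats (N = 15), singly housed on a reverse 12:12 cycle. […] Drug at 0, 0.3, 1 or 3 mg/kg sc in saline (1 mL/kg), 10 min pretest, counterbalanced, ≥2 days apart. Each dose given twice. Infusions analysed per session and per 15 min period.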

[17] = test system: Rattus norvegicus; experiment: Antiaddiction activity in Sprague-Dawley rat assessed as decrease in nicotine intravenous self-administration at 3 mg/kg, sc […] relative to vehicle-treated control; type: functional, organism-based; design: dose 3 mg/kg
[18] = target: T1, Neuronal acetylcholine receptor; alpha4/beta2; experiment: Agonist activity at human alpha4beta2 nAChR assessed as induction of inward current by whole-cell voltage clamp analysis relative to acetylcholine; type: protein-complex assay
How it was run: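 Whole-cell voltage clamp at −70 mV on YXα4β2H1 cells pretreated with 1 mM carbachol for 48 h. Pipette K-gluconate/EGTA/ATP/GTP solution, pH 7.2. Perfusion saline pH 7.4 at 24 °C. Test agent 200 nM applied by bath. Current normalized to two stable prior 32 μM ACh responses given 5 min apart. n = 3 cells.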

[19] = target: T2, Neuronal acetylcholine receptor; alpha3/beta4 (Rattus norvegicus, UniProt P04757+P12392); experiment: Antagonist activity at rat alpha3beta4 nAChR expressed in HEK293 cells assessed as inhibition of nicotine-induced [86Rb+] efflux preincubated for 10 mins before nicotine exposure by liquid scintillation counting; type: cell-based
[20] = target: T1, Neuronal acetylcholine receptor; alpha4/beta2; experiment: Agonist activity at human alpha4beta2 nAChR assessed as stimulation of [86Rb+] efflux after 2 mins by cell-based liquid scintillation counting relative to nicotine
[21] = target: T1, Neuronal acetylcholine receptor; alpha4/beta2; experiment: Agonist activity at human alpha4beta2 nAChR assessed as stimulation of [86Rb+] efflux after 2 mins by cell-based liquid scintillation counting
[22] = test system: Rattus norvegicus; experiment: Antiaddiction activity in Sprague-Dawley rat assessed as decrease in nicotine intravenous self-administration at 3 mg/kg, sc administered on successive days 10 mins prior to test measured at 15 mins time period each session relative to vehicle-treated control; type: functional, organism-based; design: dose 3 mg/kg; how it was run: as §3
[23] = test system: HEK293; experiment: Selectivity ratio of Ki for rat alpha3beta4 nAChR expressed in HEK293 cells to Ki for human alpha4beta2 nAChR; type: cell-based
[24] = Displacement of [3H]epibatidine from nAChR in rat forebrain; type: tissue-based
How it was run: (§4)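 Membranes from stably transfected cells or rat forebrain, homogenized in 50 mM Tris·HCl, pH 7.4, at 4 °C and pelleted at 36000g. […] Separation by vacuum filtration on PEI-treated GF/C filters. Ki reported.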

[25] = target: Neuronal acetylcholine receptor; alpha4/beta4 (Rattus norvegicus, UniProt P09483+P12392); experiment: Displacement of [3H]epibatidine from rat alpha4beta4 nAChR expressed in HEK293 cells after 4 hrs; type: cell-based; how it was run: as §4
[26] = target: T1, Neuronal acetylcholine receptor; alpha4/beta2; experiment: Displacement of [3H]epibatidine from human alpha4beta2 nAChR after 4 hrs by cell-based assay
How it was run: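 Membranes from stably transfected cells or rat forebrain, homogenized in 50 mM Tris·HCl, pH 7.4, at 4 °C and pelleted at 36000g. Separation by vacuum filtration on PEI-treated GF/C filters. Ki reported.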

[27] = target: T2, Neuronal acetylcholine receptor; alpha3/beta4; experiment: Displacement of [3H]epibatidine from rat alpha3beta4 nAChR expressed in HEK293 cells after 4 hrs; type: cell-based; how it was run: as §4
[28] = target: Neuronal acetylcholine receptor; alpha3/beta2 (Rattus norvegicus, UniProt P04757+P12390); experiment: Displacement of [3H]epibatidine from rat alpha3beta2 nAChR expressed in HEK293 cells after 4 hrs; type: cell-based; how it was run: as §4
[29] = target: Neuronal acetylcholine receptor; alpha2/beta4 (Rattus norvegicus, UniProt P12389+P12392); experiment: Displacement of [3H]epibatidine from rat alpha2beta4 nAChR expressed in HEK293 cells after 4 hrs; type: cell-based; how it was run: as §4
[30] = target: Neuronal acetylcholine receptor; alpha2/beta2 (Rattus norvegicus, UniProt P12389+P12390); experiment: Displacement of [3H]epibatidine from rat alpha2beta2 nAChR expressed in HEK293 cells after 4 hrs; type: cell-based; how it was run: as §4
Neuronal acetylcholine receptor; alpha2/beta2, sequence (P12389 whole entry): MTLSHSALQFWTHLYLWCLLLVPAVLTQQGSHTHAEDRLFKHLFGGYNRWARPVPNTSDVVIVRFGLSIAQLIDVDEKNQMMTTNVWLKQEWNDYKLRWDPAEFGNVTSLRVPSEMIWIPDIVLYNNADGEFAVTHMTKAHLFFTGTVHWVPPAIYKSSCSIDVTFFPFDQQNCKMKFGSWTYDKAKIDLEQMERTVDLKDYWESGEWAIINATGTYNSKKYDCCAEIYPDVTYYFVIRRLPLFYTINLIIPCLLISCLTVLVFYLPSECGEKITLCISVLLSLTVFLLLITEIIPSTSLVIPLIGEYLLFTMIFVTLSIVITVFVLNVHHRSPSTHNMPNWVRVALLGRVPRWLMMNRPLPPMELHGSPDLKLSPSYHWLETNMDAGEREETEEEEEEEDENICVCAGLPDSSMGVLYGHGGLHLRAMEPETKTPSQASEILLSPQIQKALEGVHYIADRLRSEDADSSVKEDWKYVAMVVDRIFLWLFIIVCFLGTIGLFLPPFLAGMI
Neuronal acetylcholine receptor; alpha2/beta2, sequence (P12390 whole entry): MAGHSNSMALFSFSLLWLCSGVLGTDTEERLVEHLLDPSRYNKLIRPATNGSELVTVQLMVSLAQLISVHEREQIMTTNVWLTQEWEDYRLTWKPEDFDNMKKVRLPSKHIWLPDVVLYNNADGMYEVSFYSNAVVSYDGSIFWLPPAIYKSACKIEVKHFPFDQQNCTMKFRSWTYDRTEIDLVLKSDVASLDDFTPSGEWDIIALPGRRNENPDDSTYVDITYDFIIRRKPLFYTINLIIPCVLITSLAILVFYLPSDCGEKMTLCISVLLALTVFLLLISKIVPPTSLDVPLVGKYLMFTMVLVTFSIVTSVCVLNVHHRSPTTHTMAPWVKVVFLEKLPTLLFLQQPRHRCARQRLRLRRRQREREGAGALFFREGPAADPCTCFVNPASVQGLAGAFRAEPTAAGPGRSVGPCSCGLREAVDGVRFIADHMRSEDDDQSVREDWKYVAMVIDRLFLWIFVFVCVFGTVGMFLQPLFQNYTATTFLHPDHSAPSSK

T1 sequence (P17787 whole entry): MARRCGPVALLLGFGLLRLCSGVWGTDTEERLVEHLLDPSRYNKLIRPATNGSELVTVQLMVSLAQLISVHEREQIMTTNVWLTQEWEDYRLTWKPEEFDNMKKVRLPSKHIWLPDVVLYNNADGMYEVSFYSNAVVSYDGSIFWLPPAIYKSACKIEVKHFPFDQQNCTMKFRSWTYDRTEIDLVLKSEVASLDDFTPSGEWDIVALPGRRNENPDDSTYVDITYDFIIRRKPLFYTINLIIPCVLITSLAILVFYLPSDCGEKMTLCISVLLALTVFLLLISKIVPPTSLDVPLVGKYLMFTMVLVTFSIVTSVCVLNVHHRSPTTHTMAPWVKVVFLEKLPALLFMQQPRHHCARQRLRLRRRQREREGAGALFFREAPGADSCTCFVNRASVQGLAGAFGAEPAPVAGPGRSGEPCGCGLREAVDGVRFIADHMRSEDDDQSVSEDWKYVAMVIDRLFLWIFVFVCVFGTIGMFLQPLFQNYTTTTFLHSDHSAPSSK
T1 sequence (P43681 whole entry): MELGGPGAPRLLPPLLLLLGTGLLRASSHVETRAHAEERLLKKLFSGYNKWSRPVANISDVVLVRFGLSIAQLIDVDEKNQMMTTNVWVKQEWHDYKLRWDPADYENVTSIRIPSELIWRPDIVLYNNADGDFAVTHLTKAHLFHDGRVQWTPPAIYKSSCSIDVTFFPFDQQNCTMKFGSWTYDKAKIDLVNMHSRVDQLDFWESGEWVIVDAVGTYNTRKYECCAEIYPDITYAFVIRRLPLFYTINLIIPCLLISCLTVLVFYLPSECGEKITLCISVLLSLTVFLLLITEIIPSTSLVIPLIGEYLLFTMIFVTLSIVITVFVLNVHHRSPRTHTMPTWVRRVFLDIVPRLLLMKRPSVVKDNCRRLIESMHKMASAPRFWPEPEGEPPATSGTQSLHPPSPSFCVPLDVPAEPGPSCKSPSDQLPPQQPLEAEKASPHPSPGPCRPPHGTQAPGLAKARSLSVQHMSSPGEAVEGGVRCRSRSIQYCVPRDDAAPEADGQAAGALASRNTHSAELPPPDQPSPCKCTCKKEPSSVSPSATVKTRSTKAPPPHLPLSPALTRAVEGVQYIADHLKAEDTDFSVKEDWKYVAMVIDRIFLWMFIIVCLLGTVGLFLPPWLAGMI
T2 sequence (P04757 whole entry): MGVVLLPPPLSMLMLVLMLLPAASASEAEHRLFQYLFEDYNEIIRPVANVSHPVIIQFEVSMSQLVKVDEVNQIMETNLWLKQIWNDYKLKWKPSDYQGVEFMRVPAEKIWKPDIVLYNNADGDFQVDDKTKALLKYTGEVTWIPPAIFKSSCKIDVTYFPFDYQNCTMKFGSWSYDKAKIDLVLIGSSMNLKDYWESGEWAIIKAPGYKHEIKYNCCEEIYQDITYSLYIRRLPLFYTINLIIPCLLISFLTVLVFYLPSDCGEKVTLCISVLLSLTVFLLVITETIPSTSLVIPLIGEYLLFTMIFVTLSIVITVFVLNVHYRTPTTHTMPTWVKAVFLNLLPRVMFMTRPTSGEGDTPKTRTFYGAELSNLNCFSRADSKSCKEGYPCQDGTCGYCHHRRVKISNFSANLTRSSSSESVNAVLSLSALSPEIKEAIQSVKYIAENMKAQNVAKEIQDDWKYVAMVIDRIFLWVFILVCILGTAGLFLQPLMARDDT
T2 sequence (P12392 whole entry): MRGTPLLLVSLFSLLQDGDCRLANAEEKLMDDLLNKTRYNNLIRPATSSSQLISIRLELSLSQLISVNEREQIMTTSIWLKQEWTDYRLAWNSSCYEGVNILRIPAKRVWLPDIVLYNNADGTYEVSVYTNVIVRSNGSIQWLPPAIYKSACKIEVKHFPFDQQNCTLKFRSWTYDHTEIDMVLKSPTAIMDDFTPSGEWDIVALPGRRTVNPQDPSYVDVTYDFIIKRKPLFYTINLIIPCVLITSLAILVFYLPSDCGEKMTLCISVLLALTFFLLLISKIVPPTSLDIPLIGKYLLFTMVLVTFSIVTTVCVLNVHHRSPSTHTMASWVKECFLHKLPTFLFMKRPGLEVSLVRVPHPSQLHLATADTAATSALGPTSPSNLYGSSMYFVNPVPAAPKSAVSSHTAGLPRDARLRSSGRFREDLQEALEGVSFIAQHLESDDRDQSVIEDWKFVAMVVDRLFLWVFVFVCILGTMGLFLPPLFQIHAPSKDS
Neuronal acetylcholine receptor; alpha4/beta4, sequence (P09483 whole entry): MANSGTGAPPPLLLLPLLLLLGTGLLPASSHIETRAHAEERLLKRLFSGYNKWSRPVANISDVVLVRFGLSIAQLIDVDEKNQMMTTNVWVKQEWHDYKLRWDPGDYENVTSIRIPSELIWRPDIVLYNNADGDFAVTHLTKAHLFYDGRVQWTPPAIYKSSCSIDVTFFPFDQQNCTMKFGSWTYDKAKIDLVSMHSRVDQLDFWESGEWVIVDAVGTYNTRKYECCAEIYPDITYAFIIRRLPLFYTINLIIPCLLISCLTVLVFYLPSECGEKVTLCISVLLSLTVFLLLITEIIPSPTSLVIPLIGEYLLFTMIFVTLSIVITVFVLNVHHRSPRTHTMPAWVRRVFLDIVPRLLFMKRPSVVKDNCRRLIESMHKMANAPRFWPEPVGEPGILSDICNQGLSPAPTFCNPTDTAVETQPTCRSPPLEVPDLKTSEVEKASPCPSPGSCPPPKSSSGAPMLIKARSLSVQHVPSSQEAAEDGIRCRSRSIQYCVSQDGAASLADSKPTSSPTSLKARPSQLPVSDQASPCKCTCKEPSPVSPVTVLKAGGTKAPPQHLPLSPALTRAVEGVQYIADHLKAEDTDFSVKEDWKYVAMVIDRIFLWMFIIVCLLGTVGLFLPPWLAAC
Neuronal acetylcholine receptor; alpha4/beta4, sequence (P12392 whole entry): as the sequence (P12392 whole entry) above
Neuronal acetylcholine receptor; alpha2/beta4, sequence (P12389 whole entry): as the sequence (P12389 whole entry) above
Neuronal acetylcholine receptor; alpha2/beta4, sequence (P12392 whole entry): as the sequence (P12392 whole entry) above
Neuronal acetylcholine receptor; alpha3/beta2, sequence (P04757 whole entry): as the sequence (P04757 whole entry) above
Neuronal acetylcholine receptor; alpha3/beta2, sequence (P12390 whole entry): as the sequence (P12390 whole entry) above

## C(#Cc1cncc(OC[C@@H]2CCN2)c1)c1ccccc1
[1]
  Ratio IC50: 23
[2]
  Ratio IC50: 6
[3]
  Ratio Ki: > 3000
[4]
  Ratio Ki: > 3000
[5]
  Ratio Ki: > 3000
[6]
  Ratio Ki: > 3000
[7]
  Ratio Ki: > 3000
[8]
  Ratio Ki: > 3000
[9]
  Ratio Ki: > 3000
[10]
  Ratio Ki: > 3000
[11]
  Ratio Ki: > 3000
[12]
  Ratio Ki: > 3000
[13]
  fraction unbound at 4 h, 5 µM: 0.0121
[14]
  fraction unbound at 4 h, 5 µM: 0.084
[15]
  Activity: Active
[16]
  Activity: inactive
[17]
  Activity: Active
[18]
  Activity: 12.6%
[19]
  IC50: > 10000 nM
[20]
  Emax: 24%
[21]
  EC50: 10 nM
[22]
  Activity: Active
[23]
  Ratio Ki: 13000
[24]
  Ki: 0.5 nM
[25]
  Ki: 11 nM
[26]
  Ki: 0.049 nM
[27]
  Ki: 640 nM
[28]
  Ki: 0.53 nM
[29]
  Ki: 58 nM
[30]
  Ki: 0.11 nM
